Source: ChEMBL document CHEMBL1132203, “Synthesis and biological properties of novel pyridinioalkanoyl thiolesters (PATE) as anti-HIV-1 agents that target the viral nucleocapsid protein zinc fingers” (J Med Chem, 1999)

What was measured:
[1] = tested on: Human immunodeficiency virus 1; experiment: Effective antiviral concentration against HIV-1 infected CEM-SS cells; type: functional, organism-based; settings: Human immunodeficiency virus 1, CEM-SS
Method in brief: (§1)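 CEM-SS cells infected with HIV-1 RF at MOI 0.01, scored by XTT dye-reduction cytoprotection. EC50 is the concentration giving 50% protection of infected cells. IC50 is the concentration causing 50% cytotoxicity (growth inhibition). High test concentration 316 μM.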

[2] = tested on: Human immunodeficiency virus 1; experiment: Antiviral activity against HIV-1 infected CEM-SS cells was determined in XTT cytoprotection assay; type: functional, organism-based; settings: Human immunodeficiency virus 1, CEM-SS; method in brief: as §1
[3] = tested on: Human immunodeficiency virus 1; experiment: Nucleocapsid p7 protein (NCp7) zinc finger domain reactivity was measured by Trp37 fluorescence assay expressed as the average decrease in relative fluorescence units over 30 min; type: functional
Method in brief: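 Recombinant HIV-1 NCp7 (pET3A construct expressed in E. coli BL21); intrinsic fluorescence of Trp37 in the C-terminal zinc finger monitored over 30 min after compound addition. Value is the mean fall in relative fluorescence units per minute across 30 min, taken as a readout of Zn ejection. Dithiane or DIBA-1 served as reference. Where glutathione pretreatment was used, 2 mM compound was held 2 h at 37 °C with 2–8 M excess reduced glutathione, then diluted 40-fold to 50 μM final compound.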

COc1cnc(NS(=O)(=O)c2ccc(-n3sc4ccccc4c3=O)cc2)nc1
EC50 [1]: 17.8 µM | IC50 [2]: 57.6 µM

Cc1cc(NS(=O)(=O)c2ccc(NC(=O)c3ccccc3SSc3ccccc3C(=O)Nc3ccc(S(=O)(=O)Nc4cc(C)on4)cc3)cc2)no1
EC50 [1]: 1.9 µM | IC50 [2]: 27.6 µM

Cc1nnc(NS(=O)(=O)c2ccc(-n3sc4ccccc4c3=O)cc2)s1
EC50 [1]: 7.8 µM | IC50 [2]: 17.3 µM

Cc1cc(C)nc(NS(=O)(=O)c2ccc(NC(=O)c3ccccc3SSc3ccccc3C(=O)Nc3ccc(S(=O)(=O)Nc4nc(C)cc(C)n4)cc3)cc2)n1
EC50 [1]: 1.6 µM | IC50 [2]: 32.2 µM

O=C(CCCCBr)Sc1ccccc1C(=O)Nc1ccc(S(=O)(=O)c2ccc(NS(=O)(=O)Cc3ccccc3[N+](=O)[O-])cc2)cc1
IC50 [2]: > 316 µM | Activity [3]: 1.9 RFU min-1

Cc1noc(NS(=O)(=O)c2ccc(-n3sc4ccccc4c3=O)cc2)c1C
EC50 [1]: 12.8 µM | IC50 [2]: 39 µM

CC(=O)NS(=O)(=O)c1ccc(-n2sc3ccccc3c2=O)cc1
EC50 [1]: 12.6 µM | IC50 [2]: 34 µM

O=C(Nc1ccc(S(=O)(=O)Nc2nccs2)cc1)c1ccccc1SSc1ccccc1C(=O)Nc1ccc(S(=O)(=O)Nc2nccs2)cc1
EC50 [1]: 1 µM | IC50 [2]: 18 µM

CC(=O)NS(=O)(=O)c1ccc(NC(=O)c2ccccc2NC(=O)CCCC[n+]2ccccc2)cc1.[Br-]
IC50 [2]: > 316 µM | Activity [3]: 2.6 RFU min-1

O=C(NS(=O)(=O)c1ccc(-n2sc3ccccc3c2=O)cc1)c1ccccc1
EC50 [1]: 9.3 µM | IC50 [2]: 49.5 µM

O=c1c2ccccc2sn1-c1ccc(S(=O)(=O)Nc2ccc(Cl)nn2)cc1
EC50 [1]: 7.1 µM | IC50 [2]: 19.2 µM

COc1cc(NS(=O)(=O)c2ccc(-n3sc4ccccc4c3=O)cc2)nc(OC)n1
EC50 [1]: 7.6 µM | IC50 [2]: 56.6 µM

NS(=O)(=O)c1ccc(CNC(=O)c2ccccc2SSc2ccccc2C(=O)NCc2ccc(S(N)(=O)=O)cc2)cc1
EC50 [1]: 0.33 µM | IC50 [2]: 19.4 µM | Activity [3]: 3.3 RFU min-1

O=c1c2ccccc2sn1-c1ccc(S(=O)(=O)c2ccc(NS(=O)(=O)Cc3ccccc3[N+](=O)[O-])cc2)cc1
EC50 [1]: 3.2 µM | IC50 [2]: 59.5 µM | Activity [3]: 2 RFU min-1

NS(=O)(=O)c1ccc(CNC(=O)c2ccccc2SC(=O)CCCC[n+]2ccccc2)cc1.[Br-]
EC50 [1]: 1.1 µM | IC50 [2]: 55 µM | Activity [3]: 1.4 RFU min-1

COc1cc(NS(=O)(=O)c2ccc(NC(=O)c3ccccc3SSc3ccccc3C(=O)Nc3ccc(S(=O)(=O)Nc4cc(OC)nc(OC)n4)cc3)cc2)nc(OC)n1
EC50 [1]: 2.1 µM | IC50 [2]: 52.5 µM

O=c1c2ccccc2sn1-c1ccc(S(=O)(=O)Nc2cnc3ccccc3n2)cc1
EC50 [1]: 9.2 µM | IC50 [2]: 54.7 µM

CC(=O)NS(=O)(=O)c1ccc(NC(=O)c2ccccc2NC(=O)CCl)cc1
IC50 [2]: 202 µM | Activity [3]: 0.3 RFU min-1

CC(=O)NS(=O)(=O)c1ccc(NC(=O)c2ccccc2NC(=O)CCCl)cc1
IC50 [2]: > 316 µM | Activity [3]: 2 RFU min-1

O=C(Nc1ccc(S(=O)(=O)c2ccc(NC(=O)c3ccccc3SSc3ccccc3C(=O)Nc3ccc(S(=O)(=O)c4ccc(NC(=O)c5cccs5)cc4)cc3)cc2)cc1)c1cccs1
EC50 [1]: 12.2 µM | IC50 [2]: 190 µM

O=C(Nc1ccc(S(=O)(=O)c2ccc(NS(=O)(=O)Cc3ccccc3[N+](=O)[O-])cc2)cc1)c1ccccc1SSc1ccccc1C(=O)Nc1ccc(S(=O)(=O)c2ccc(NS(=O)(=O)Cc3ccccc3[N+](=O)[O-])cc2)cc1
EC50 [1]: 12.3 µM | IC50 [2]: > 316 µM | Activity [3]: 1.5 RFU min-1

CC(=O)Nc1ccc(S(=O)(=O)Nc2ccc(S(=O)(=O)c3ccc(NC(=O)c4ccccc4SSc4ccccc4C(=O)Nc4ccc(S(=O)(=O)c5ccc(NS(=O)(=O)c6ccc(NC(C)=O)cc6)cc5)cc4)cc3)cc2)cc1
EC50 [1]: 1 µM | IC50 [2]: 12.7 µM | Activity [3]: 5.9 RFU min-1

Cc1cc(NS(=O)(=O)c2ccc(-n3sc4ccccc4c3=O)cc2)nc(C)n1
EC50 [1]: 6.5 µM | IC50 [2]: 39.7 µM

NS(=O)(=O)c1ccc(NS(=O)(=O)c2ccc(-n3sc4ccccc4c3=O)cc2)cc1
EC50 [1]: 6.2 µM | IC50 [2]: 18.1 µM

O=C(NS(=O)(=O)c1ccc(NC(=O)c2ccccc2SSc2ccccc2C(=O)Nc2ccc(S(=O)(=O)NC(=O)c3ccccc3)cc2)cc1)c1ccccc1
EC50 [1]: 3.8 µM | IC50 [2]: 54.1 µM

CC(=O)Nc1ccc(S(=O)(=O)c2ccc(NC(=O)c3ccccc3SC(=O)CCCC[n+]3ccccc3)cc2)cc1.[Br-]
EC50 [1]: 4.6 µM | IC50 [2]: 288 µM | Activity [3]: 1.7 RFU min-1

Cc1ccnc(NS(=O)(=O)c2ccc(-n3sc4ccccc4c3=O)cc2)n1
EC50 [1]: 8.8 µM | IC50 [2]: 57.4 µM

CC(=O)NS(=O)(=O)c1ccc(NC(=O)c2ccccc2SC(=O)CCCl)cc1
EC50 [1]: 4.2 µM | IC50 [2]: 62 µM | Activity [3]: 9.2 RFU min-1

Cc1noc(NS(=O)(=O)c2ccc(NC(=O)c3ccccc3SSc3ccccc3C(=O)Nc3ccc(S(=O)(=O)Nc4onc(C)c4C)cc3)cc2)c1C
EC50 [1]: 2.5 µM | IC50 [2]: 44.2 µM

NS(=O)(=O)c1ccc(CCNC(=O)c2ccccc2SSc2ccccc2C(=O)NCCc2ccc(S(N)(=O)=O)cc2)cc1
EC50 [1]: 0.41 µM | IC50 [2]: 52.8 µM | Activity [3]: 2.7 RFU min-1

O=C(Nc1ccc(S(=O)(=O)Nc2ccccn2)cc1)c1ccccc1SSc1ccccc1C(=O)Nc1ccc(S(=O)(=O)Nc2ccccn2)cc1
EC50 [1]: 1.1 µM | IC50 [2]: 17.8 µM

O=C(Nc1ccc(S(=O)(=O)Nc2ccnn2-c2ccccc2)cc1)c1ccccc1SSc1ccccc1C(=O)Nc1ccc(S(=O)(=O)Nc2ccnn2-c2ccccc2)cc1
EC50 [1]: 0.33 µM | IC50 [2]: 19.5 µM

O=C(Nc1ccc(S(=O)(=O)Nc2ccc(Cl)nn2)cc1)c1ccccc1SSc1ccccc1C(=O)Nc1ccc(S(=O)(=O)Nc2ccc(Cl)nn2)cc1
EC50 [1]: 2.9 µM | IC50 [2]: 18.3 µM

Cc1cc(NS(=O)(=O)c2ccc(NC(=O)c3ccccc3SSc3ccccc3C(=O)Nc3ccc(S(=O)(=O)Nc4cc(C)nc(C)n4)cc3)cc2)nc(C)n1
EC50 [1]: 1.9 µM | IC50 [2]: 18.2 µM

O=C(Nc1ccc(S(=O)(=O)Nc2cnc3ccccc3n2)cc1)c1ccccc1SSc1ccccc1C(=O)Nc1ccc(S(=O)(=O)Nc2cnc3ccccc3n2)cc1
EC50 [1]: 0.72 µM | IC50 [2]: 22.2 µM

COc1ccc(NS(=O)(=O)c2ccc(NC(=O)c3ccccc3SSc3ccccc3C(=O)Nc3ccc(S(=O)(=O)Nc4ccc(OC)nn4)cc3)cc2)nn1
EC50 [1]: 4.2 µM | IC50 [2]: 53.8 µM

O=c1c2ccccc2sn1-c1ccc(S(=O)(=O)Nc2ncccn2)cc1
EC50 [1]: 6.5 µM | IC50 [2]: 50.8 µM

NS(=O)(=O)c1ccc(NS(=O)(=O)c2ccc(NC(=O)c3ccccc3SSc3ccccc3C(=O)Nc3ccc(S(=O)(=O)Nc4ccc(S(N)(=O)=O)cc4)cc3)cc2)cc1
EC50 [1]: 2.3 µM | IC50 [2]: 43 µM

Cc1cc(C)nc(NS(=O)(=O)c2ccc(-n3sc4ccccc4c3=O)cc2)n1
EC50 [1]: 6.9 µM | IC50 [2]: 17.1 µM

O=C(Nc1ccc(S(=O)(=O)Nc2ncccn2)cc1)c1ccccc1SSc1ccccc1C(=O)Nc1ccc(S(=O)(=O)Nc2ncccn2)cc1
EC50 [1]: 2 µM | IC50 [2]: 46.4 µM

COc1cc(NS(=O)(=O)c2ccc(NC(=O)c3ccccc3SSc3ccccc3C(=O)Nc3ccc(S(=O)(=O)Nc4cc(OC)ncn4)cc3)cc2)ncn1
EC50 [1]: 1.6 µM | IC50 [2]: 46.5 µM

Cc1ccnc(NS(=O)(=O)c2ccc(NC(=O)c3ccccc3SSc3ccccc3C(=O)Nc3ccc(S(=O)(=O)Nc4nccc(C)n4)cc3)cc2)n1
EC50 [1]: 4.2 µM | IC50 [2]: 56.7 µM

O=c1c2ccccc2sn1-c1ccc(S(=O)(=O)c2ccc([N+](=O)[O-])cc2)cc1
IC50 [2]: > 316 µM | Activity [3]: 4.1 RFU min-1

CC(=O)NS(=O)(=O)c1ccc(NC(=O)c2ccccc2SSc2ccccc2C(=O)Nc2ccc(S(=O)(=O)NC(C)=O)cc2)cc1
EC50 [1]: 1.5 µM | IC50 [2]: > 200 µM

Cc1nc(NS(=O)(=O)c2ccc(NC(=O)c3ccccc3SSc3ccccc3C(=O)Nc3ccc(S(=O)(=O)Nc4nc(C)c(C)o4)cc3)cc2)oc1C
EC50 [1]: 2.4 µM | IC50 [2]: 46.4 µM

CC(=O)NS(=O)(=O)c1ccc(NC(=O)c2ccccc2SC(=O)c2ccccc2)cc1
EC50 [1]: 2.6 µM | IC50 [2]: 45.7 µM | Activity [3]: 2.2 RFU min-1

O=C(Nc1ccc(S(=O)(=O)c2ccc(NC(=O)c3ccccc3SSc3ccccc3C(=O)Nc3ccc(S(=O)(=O)c4ccc(NC(=O)c5cc([N+](=O)[O-])cc([N+](=O)[O-])c5)cc4)cc3)cc2)cc1)c1cc([N+](=O)[O-])cc([N+](=O)[O-])c1
EC50 [1]: 240 µM | IC50 [2]: > 316 µM | Activity [3]: 1.6 RFU min-1

NS(=O)(=O)c1ccc(NC(=O)c2ccccc2SSc2ccccc2C(=O)Nc2ccc(S(N)(=O)=O)cc2)cc1
EC50 [1]: 0.85 µM | IC50 [2]: 217 µM

NS(=O)(=O)c1ccc(-n2sc3ccccc3c2=O)cc1
IC50 [2]: 16.2 µM

Cc1nnc(NS(=O)(=O)c2ccc(NC(=O)c3ccccc3SSc3ccccc3C(=O)Nc3ccc(S(=O)(=O)Nc4nnc(C)s4)cc3)cc2)s1
EC50 [1]: 3.4 µM | IC50 [2]: 18.6 µM

COc1cnc(NS(=O)(=O)c2ccc(NC(=O)c3ccccc3SSc3ccccc3C(=O)Nc3ccc(S(=O)(=O)Nc4ncc(OC)cn4)cc3)cc2)nc1
EC50 [1]: 2.1 µM | IC50 [2]: 55.5 µM

N=C(N)NS(=O)(=O)c1ccc(NC(=O)c2ccccc2SSc2ccccc2C(=O)Nc2ccc(S(=O)(=O)N=C(N)N)cc2)cc1
EC50 [1]: 111 µM | IC50 [2]: > 316 µM

Cc1cc(NS(=O)(=O)c2ccc(-n3sc4ccccc4c3=O)cc2)no1
EC50 [1]: 8.7 µM | IC50 [2]: 54.6 µM

CC(=O)NS(=O)(=O)c1ccc(NC(=O)c2ccccc2SC(C)=O)cc1
EC50 [1]: 2.8 µM | IC50 [2]: 56.7 µM | Activity [3]: 4.2 RFU min-1

COc1ccc(NS(=O)(=O)c2ccc(-n3sc4ccccc4c3=O)cc2)nn1
EC50 [1]: 22.6 µM | IC50 [2]: 55.3 µM
